# Measurements from ChEMBL document CHEMBL1765044, “3-Hydroxypyrimidine-2,4-diones as an inhibitor scaffold of HIV integrase” (J Med Chem, 2011).
# How the values were obtained:
# [1] = system: Human immunodeficiency virus 1; experiment: Antiviral activity against Human immunodeficiency virus 1 3B infected in CEM-SS cells assessed as reduction in virus-induced cytopathic effect at 10 uM after 6 days; type: functional; design: scale not given: the % may be the effect or the level left
# Outline: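 CEM-SS cells were mixed with pre-titered HIV-1 IIIB and the compound at a single 10 μM and incubated for 6 days. Virus dose was set to give 70–95% viability loss in virus-control wells. CPE reduction (cytoprotection) and cell viability were read by MTS. Plates included cell, virus, compound-toxicity and colorimetric control wells, with AZT as positive control.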
# [2] = system: Human immunodeficiency virus 1; experiment: Antiviral activity against Human immunodeficiency virus 1 3B infected in human CEM-SS cells assessed as cytoprotection against virus-induced toxicity at 10 uM after 6 days by MTS assay; type: functional
# Outline: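 Single-concentration screen at 10 μM, run only on compounds with strand-transfer IC50 ≤10 μM. CPE reduction (%) and cell viability (%) assessed by MTS; AZT positive control.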
# [3] = Inhibition of Human immunodeficiency virus recombinant integrase 3'-processing activity expressed in Escherichia coli after 60 mins using [32P]-labeled oligonucleotide substrate by densitometric analysis
# [4] = Inhibition of HIV recombinant integrase strand transfer activity expressed in Escherichia coli after 60 mins using [32P]-labeled oligonucleotide substrate by densitometric analysis; design: species or system Human immunodeficiency virus
# [5] = system: Human immunodeficiency virus 1; experiment: Antiviral activity against Human immunodeficiency virus 1 3B infected in CEM-SS cells assessed as inhibition of viral replication after 6 days; type: functional, organism-based; settings: 144 h
# Outline: (§1)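 CEM-SS cells mixed with pre-titered HIV-1 IIIB (titer chosen so virus-control wells lose 70–95% viability) plus compound in dose response, incubated 6 days. Viability read by MTS; controls are cells alone, cells+virus, cells+compound and compound alone. EC50 is the concentration protecting 50% against virus-induced loss; CC50 is the concentration killing 50% of cells; TI = CC50/EC50. AZT used as positive control.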
# CEM-SS = experiment: (§2) Cytotoxicity against human CEM-SS cells infected with Human immunodeficiency virus 1 3B after 6 days by MTS assay; type: cell-based; settings: cem-ss, 144 h; outline: as §1
# [6] = Therapeutic index, ratio of CC50 for human CEM-SS cells to EC50 for Human immunodeficiency virus 1 3B; type: cell-based; settings: read-out: TI
# Outline: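 CEM-SS cells mixed with HIV-1 IIIB and compound, incubated 6 days; virus pre-titered so control wells lose 70–95% viability. Cytoprotection (EC50) and cytotoxicity in uninfected compound-only wells (CC50) read by MTS from dose-response. TI calculated as CC50/EC50. Controls: cells only, virus only, and compound only (colorimetric). AZT served as positive control.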
# [7] = system: Human immunodeficiency virus 1; settings: NL4-3
# [8] = system: Human immunodeficiency virus 1; experiment: Ratio of IC50 for Human immunodeficiency virus 1 NL4-3 integrase Y143R mutant to IC50 for wild-type Human immunodeficiency virus 1 NL4-3 integrase
# Outline: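 Recombinant HIV-1 integrase (wild type or mutant) was expressed in E. coli, with 10% glycerol in all buffers. Reactions were stopped with EDTA/formamide dye. IC50 came from a logistic nonlinear fit; the ratio is IC50 mutant/WT from two independent experiments.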
# [9] = system: Human immunodeficiency virus 1; settings: NL4-3; remark: listed apart in the source
# [10] = system: Human immunodeficiency virus 1; experiment: Fold resistance, ratio of EC50 for raltegravir-resistant Human immunodeficiency virus 1 1556-1 expressing integrase Y143C mutant to EC50 for raltegravir-resistant Human immunodeficiency virus 1 1556-1 expressing wild-type integrase; type: functional
# [11] = Cytotoxicity against human MT4 cells infected with raltegravir-resistant Human immunodeficiency virus 1 4736-2; type: cell-based; settings: MT4 cells infected with raltegravir-resistant HIV-1 4736-2, read-out: TC50 (the source's name)
# [12] = Cytotoxicity against human MT4 cells infected with raltegravir-resistant Human immunodeficiency virus 1 1556-1; type: cell-based; settings: MT4 cells infected with raltegravir-resistant HIV-1 1556-1, read-out: TC50 (the source's name)
# [13] = as §2; type: cell-based; settings: CEM-SS cells infected with HIV-1 3B, read-out: TC50; outline: as §1
# [14] = Cytotoxicity against human MT4 cells infected with raltegravir-resistant Human immunodeficiency virus 1 8070-2; type: cell-based; settings: MT4 cells infected with raltegravir-resistant HIV-1 8070-2, read-out: TC50 (the source's name)
# [15] = system: Human immunodeficiency virus 1; experiment: Fold resistance, ratio for Human immunodeficiency virus 1 NL4-3 reverse transcriptase Y181C mutant to wild-type Human immunodeficiency virus 1 NL4-3 reverse transcriptase
# Outline: (§3)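 HIV-1 NL4-3 strains carrying the reverse transcriptase K103N or Y181C mutation were tested in MAGI R5 cells, with the NNRTI TNK-651 as control. Fold-resistance is the mutant/wild-type ratio.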
# [16] = system: Human immunodeficiency virus 1; experiment: Fold resistance, ratio for Human immunodeficiency virus 1 NL4-3 reverse transcriptase K103N mutant to wild-type Human immunodeficiency virus 1 NL4-3 reverse transcriptase; outline: as §3
SMILES,Activity [2] [%],IC50 [3] [µM],IC50 [4] [µM],also measured
CC(C)c1c(Cc2ccccc2)n(COCCc2ccc(F)cc2)c(=O)n(O)c1=O,83,> 111,1.6,Activity [1]: 27%
CCc1c(Cc2ccccc2)c(=O)n(O)c(=O)n1COCc1ccc(F)cc1,–,> 111,11,–
CC(C)c1c(Cc2ccccc2)n(COCc2ccc(F)cc2F)c(=O)n(O)c1=O,100,> 111,4.8,EC50 [5]: 2.1 µM; CC50 (CEM-SS): > 100 µM; selectivity ratio [6]: > 47
CCc1c(Cc2ccccc2)n(COCc2ccccc2)c(=O)n(O)c1=O,–,> 111,8.2,–
CC(C)c1c(Cc2ccccc2)n(CCCc2ccc(F)cc2)c(=O)n(O)c1=O,97,> 111,0.44,Activity [1]: 12%
CCc1c(Cc2ccccc2)c(=O)[nH]c(=O)n1COCc1ccccc1,100,–,–,Activity [1]: 48%
CC(C)c1c(Cc2ccccc2)n(COCc2ccc(F)cc2)c(=O)n(C)c1=O,–,> 111,> 111,–
Cc1nnc(C(=O)NC(C)(C)c2nc(C(=O)NCc3ccc(F)cc3)c(O)c(=O)n2C)o1 [RALTEGRAVIR],–,–,–,Ratio IC50 [7]: 139; Ratio IC50 [8]: 24; Ratio IC50 [9]: 8; Ratio EC50 [10]: >855
Cc1cn(Cc2ccccc2)c(=O)n(O)c1=O,–,> 111,> 111,–
CC(C)c1c(Cc2ccccc2)n(COCc2cccc(Cl)c2F)c(=O)n(O)c1=O,100,> 111,2.3,CC50 [11]: 2 µM; CC50 [12]: 2 µM; Ratio IC50 [7]: 14; EC50 [5]: 0.95 µM; Ratio IC50 [8]: 5; Ratio IC50 [9]: 5; CC50 at 144 h [13]: > 100 µM; selectivity ratio [6]: > 105; CC50 [14]: 2 µM; Ratio EC50 [10]: >1.7
CC(C)c1c(Cc2ccccc2)n(COCCCc2ccc(F)cc2)c(=O)n(O)c1=O,92,> 111,3.2,Activity [1]: 30%
CCc1c(Cc2ccccc2)c(=O)n(O)c(=O)n1COCc1ccccc1,–,> 111,36,–
CCc1c(Cc2ccccc2)n(Cc2ccccc2)c(=O)n(O)c1=O,–,> 111,> 111,–
CC(C)c1c(Cc2ccccc2)n(CCCCc2ccc(F)cc2)c(=O)n(O)c1=O,94,> 111,0.56,Activity [1]: 6%
CCc1c(Cc2ccccc2)c(=O)[nH]c(=O)n1COCc1ccc(F)cc1,92,–,–,Activity [1]: 10%
CC(C)c1c(Cc2ccc(F)cc2)n(COCc2ccc(F)cc2)c(=O)n(O)c1=O,–,> 111,5.5,–

SMILES,Activity [2] [%],IC50 [3] [µM],IC50 [4] [µM],also measured
Cc1cn(Cc2ccc(F)cc2)c(=O)n(O)c1=O,–,> 111,> 111,–
CC(C)c1c(Cc2ccccc2)n(CCc2ccc(F)cc2)c(=O)n(O)c1=O,–,> 111,46,–
COn1c(=O)c(C(C)C)c(Cc2ccccc2)n(COCc2ccc(F)cc2)c1=O,–,> 111,> 111,–
CCc1c(Cc2ccccc2)n(Cc2ccc(F)cc2)c(=O)n(O)c1=O,–,> 111,24,–
O=c1c2ccccc2n(Cc2ccccc2)c(=O)n1O,–,> 111,–,–
CC(C)c1c(Cc2ccccc2)n(Cc2ccccc2)c(=O)n(O)c1=O,–,> 111,28,–
CC(C)c1c(Cc2ccccc2)n(COCc2ccc(F)cc2)c(=O)n(O)c1=O,–,–,–,Ratio [15]: 48; Ratio [16]: 16
CC(C)c1c(Cc2ccc(F)cc2)n(Cc2ccc(F)cc2)c(=O)n(O)c1=O,–,> 111,73,–
O=c1c2ccccc2n(Cc2ccc(F)cc2)c(=O)n1O,–,> 111,–,–
CC(C)c1c(Cc2ccc(F)cc2)n(Cc2ccccc2)c(=O)n(O)c1=O,–,> 111,32,–
CC(C)c1c(Cc2ccccc2)n(COCCCCc2ccc(F)cc2)c(=O)n(O)c1=O,88,> 111,4.5,Activity [1]: 12%
CC(C)c1c(Cc2ccccc2)n(COCc2ccc(F)cc2)c(=O)[nH]c1=O,–,> 111,> 111,–
CC(C)c1c(Cc2ccccc2)n(Cc2ccc(F)cc2)c(=O)n(O)c1=O,–,> 111,22,–
Cc1cn(COCc2ccccc2)c(=O)n(O)c1=O,–,> 111,75,–
CC(C)c1c(Cc2ccc(F)cc2)n(COCc2ccccc2)c(=O)n(O)c1=O,100,> 111,7.3,EC50 [5]: 1.1 µM; CC50 (CEM-SS): > 20 µM; selectivity ratio [6]: > 18
